# From ChEMBL document CHEMBL1127358 (J Med Chem, 1994)
# Key:
# [1] = target: Muscarinic acetylcholine receptor M2 (Cavia porcellus); assay: Antagonistic activity against M2 muscarinic receptor in guinea pig left atrium derived by plotting log(DR - 1) vs log[antagonist]; conditions: read-out: pA2 (converted)
# [2] = target: T1, Muscarinic acetylcholine receptor M3 (Cavia porcellus, UniProt Q8VH26); assay: Antagonistic activity against M3 muscarinic receptor in guinea pig left ileum derived by plotting log(DR - 1) vs log[antagonist]; inactive up to a concentration of 10; format: functional, tissue-based; conditions: read-out: pA2 (converted)
# How it was run: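 Guinea pig ileum segments at 37 °C in Tyrode solution, isotonic recording. Carbachol dose–response curves were run before and after 60 min antagonist incubation. Compounds were tested up to 10 μM antagonist, and inactivity was scored up to that concentration.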
# [3] = system: Muscarinic acetylcholine receptors M2 & M3 (Cavia porcellus); assay: Selectivity ratio is the antilog of the difference between the pA2 values at guinea pig left atrium and ileum muscarinic receptors
# [4] = target: T1, Muscarinic acetylcholine receptor M3; assay: Antagonistic activity against M3 muscarinic receptor in guinea pig left ileum derived by plotting log(DR - 1) vs log[antagonist]; format: functional, tissue-based; conditions: read-out: pA2 (converted)
# How it was run: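 Guinea pig tissue. Ileum: terminal segments about 2 cm, 1 g tension, 37 °C, Tyrode solution, isotonic recording. Carbachol dose–response curves (0.01–0.5 μM) at 30 min intervals, second curve as control. Repeated after 60 min antagonist incubation. Dose ratios at agonist EC50, one to six antagonist concentrations, each tested 4–8 times. pA2 from Schild plot of log(DR−1); mean ± SE.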
# [5] = target: T2, Muscarinic acetylcholine receptor M2 (Rattus norvegicus, UniProt P10980); assay: Tested for affinity constant against M2 muscarinic receptor rat heart using [3H]-NMS
# T2 sequence (P10980 whole entry): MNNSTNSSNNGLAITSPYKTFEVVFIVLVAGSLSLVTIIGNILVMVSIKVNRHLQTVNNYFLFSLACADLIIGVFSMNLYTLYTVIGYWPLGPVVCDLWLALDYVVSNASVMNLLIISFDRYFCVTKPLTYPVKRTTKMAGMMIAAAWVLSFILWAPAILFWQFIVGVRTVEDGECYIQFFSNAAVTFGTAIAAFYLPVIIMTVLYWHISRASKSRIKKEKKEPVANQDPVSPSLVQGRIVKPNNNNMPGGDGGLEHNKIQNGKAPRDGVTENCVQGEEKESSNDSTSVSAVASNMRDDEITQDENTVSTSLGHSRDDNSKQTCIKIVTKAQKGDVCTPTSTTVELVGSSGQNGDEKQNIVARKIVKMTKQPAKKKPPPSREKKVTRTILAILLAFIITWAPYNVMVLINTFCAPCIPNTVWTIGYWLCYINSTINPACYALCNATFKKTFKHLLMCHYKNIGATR
# [6] = target: Muscarinic acetylcholine receptor M3 (Rattus norvegicus) (UniProt P08483); assay: Inhibitory activity against M3 muscarinic receptor binding in rat submaxillary gland by [3H]NMS at 10 uM concentration; format: tissue-based
# How it was run: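 Rat submaxillary gland homogenate. […] Nonspecific binding defined with 10 μM atropine. Percent inhibition of specific binding scored, with IC50 not derivable when inhibition stayed below 50%.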
# [7] = target: T3, Muscarinic acetylcholine receptor M1 (Rattus norvegicus, UniProt P08482); assay: Tested for affinity constant against M1 muscarinic receptor in rat cortex using [3H]pirenzepine
# T3 sequence (P08482 whole entry): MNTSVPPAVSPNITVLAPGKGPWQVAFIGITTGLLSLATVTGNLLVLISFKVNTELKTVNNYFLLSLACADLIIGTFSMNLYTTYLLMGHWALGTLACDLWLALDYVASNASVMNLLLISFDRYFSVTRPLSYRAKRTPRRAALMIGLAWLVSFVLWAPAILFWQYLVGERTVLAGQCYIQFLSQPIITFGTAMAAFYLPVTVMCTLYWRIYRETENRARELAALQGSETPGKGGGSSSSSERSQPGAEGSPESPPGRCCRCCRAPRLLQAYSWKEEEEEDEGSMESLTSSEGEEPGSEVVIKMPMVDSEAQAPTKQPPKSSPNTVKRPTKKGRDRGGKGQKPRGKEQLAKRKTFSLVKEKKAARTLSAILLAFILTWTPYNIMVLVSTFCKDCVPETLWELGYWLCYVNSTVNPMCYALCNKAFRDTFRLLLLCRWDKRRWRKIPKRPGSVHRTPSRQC
# [8] = Tested for affinity constant against M4 muscarinic receptor in NG 108-15 cell homogenates using [3H]NMS; format: cell-based
# [9] = target: Muscarinic acetylcholine receptor M3 (Rattus norvegicus, UniProt P08483); assay: Tested for affinity constant against M3 muscarinic receptor in rat submaxillary gland using [3H]NMS; format: tissue-based
# Muscarinic acetylcholine receptor M3 (Rattus norvegicus, UniProt P08483), sequence (P08483 whole entry): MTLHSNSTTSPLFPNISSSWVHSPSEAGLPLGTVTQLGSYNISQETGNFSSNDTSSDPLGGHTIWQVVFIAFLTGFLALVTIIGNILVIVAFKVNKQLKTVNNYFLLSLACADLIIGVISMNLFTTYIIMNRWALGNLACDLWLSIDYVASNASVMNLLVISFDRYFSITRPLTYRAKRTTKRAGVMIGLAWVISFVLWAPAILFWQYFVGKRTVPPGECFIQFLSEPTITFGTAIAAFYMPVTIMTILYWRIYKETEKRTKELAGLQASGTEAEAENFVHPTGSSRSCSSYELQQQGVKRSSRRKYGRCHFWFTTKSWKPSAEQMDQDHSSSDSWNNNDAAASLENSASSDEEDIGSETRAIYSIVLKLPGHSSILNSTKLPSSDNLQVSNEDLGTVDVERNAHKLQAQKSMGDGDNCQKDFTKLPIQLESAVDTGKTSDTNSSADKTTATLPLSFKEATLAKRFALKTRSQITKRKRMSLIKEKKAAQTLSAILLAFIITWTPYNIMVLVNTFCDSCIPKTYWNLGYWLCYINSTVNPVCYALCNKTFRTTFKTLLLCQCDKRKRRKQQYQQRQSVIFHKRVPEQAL
# T1 sequence (Q8VH26 whole entry): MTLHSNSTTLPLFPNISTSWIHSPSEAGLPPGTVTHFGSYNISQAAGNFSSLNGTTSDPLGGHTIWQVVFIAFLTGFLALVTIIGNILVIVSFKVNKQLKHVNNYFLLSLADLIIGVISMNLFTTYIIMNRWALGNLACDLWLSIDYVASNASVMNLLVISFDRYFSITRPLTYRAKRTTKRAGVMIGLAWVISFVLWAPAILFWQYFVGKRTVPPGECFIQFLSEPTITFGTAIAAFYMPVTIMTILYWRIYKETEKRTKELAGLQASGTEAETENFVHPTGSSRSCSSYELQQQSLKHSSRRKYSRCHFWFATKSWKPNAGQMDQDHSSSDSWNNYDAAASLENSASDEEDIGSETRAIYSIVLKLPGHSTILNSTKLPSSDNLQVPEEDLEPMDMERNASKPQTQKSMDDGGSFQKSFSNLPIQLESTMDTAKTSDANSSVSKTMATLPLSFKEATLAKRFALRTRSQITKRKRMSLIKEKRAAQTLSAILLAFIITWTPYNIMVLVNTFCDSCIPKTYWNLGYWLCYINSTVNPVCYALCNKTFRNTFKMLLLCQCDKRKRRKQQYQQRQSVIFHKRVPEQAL
# Muscarinic acetylcholine receptor M3 (Rattus norvegicus), sequence (P08483 whole entry, looked up): as the sequence (P08483 whole entry) above
Kb [1],Kb [2],Ratio [3],Kb [4],Ki [5],inhibition [6],Ki [7],Ki [9],SMILES,Log Ki [8]
1050 nM,> 10000 nM,> 10,,,,,,CCN(CC)CCCCCCN(CC(=O)N1c2ccccc2C(=O)Nc2cccnc21)CC(=O)N1c2ccccc2C(=O)Nc2cccnc21,
1.58 nM,,260,417 nM,1.58 nM,< 50%,1.86 nM,,COc1ccccc1CN(CCCCCCN(C)CCCCCCCCN(C)CCCCCCNCC(=O)N1c2ccccc2C(=O)Nc2cccnc21)CC(=O)N1c2ccccc2C(=O)Nc2cccnc21.O=C(O)C(=O)O.O=C(O)C(=O)O.O=C(O)C(=O)O.O=C(O)C(=O)O,-8.22
47.9 nM,,26,2040 nM,3.72 nM,,1.26 nM,251 nM,COc1ccccc1CN(CCCCCCN(C)CCCCCCCCN(C)CCCCCCN(CC(=O)N1c2ccccc2C(=O)Nc2cccnc21)Cc1ccccc1OC)CC(=O)N1c2ccccc2C(=O)Nc2cccnc21.O=C(O)C(=O)O.O=C(O)C(=O)O.O=C(O)C(=O)O.O=C(O)C(=O)O,-7.8
,,,,2.4 nM,,1.7 nM,174 nM,CN(CCCCCCCCN(C)CCCCCCNCC(=O)N1c2ccccc2C(=O)Nc2cccnc21)CCCCCCNCC(=O)N1c2ccccc2C(=O)Nc2cccnc21,-8.52
91.2 nM,,17,1550 nM,,,,,COc1ccccc1CNCCCCCCNCCCCCCCCNCCCCCCN,
4.57 nM,,98,447 nM,18.6 nM,,15.8 nM,2510 nM,COc1ccccc1CNCCCCCCN(C)CCCCCCCCN(C)CCCCCCN(CC(=O)N1c2ccccc2C(=O)Nc2cccnc21)CC(=O)N1c2ccccc2C(=O)Nc2cccnc21.O=C(O)C(=O)O.O=C(O)C(=O)O.O=C(O)C(=O)O.O=C(O)C(=O)O,-7.9
5.89 nM,,260,1550 nM,12.9 nM,,2.51 nM,6760 nM,CN(CCCCCCN)CCCCCCCCN(C)CCCCCCN(CC(=O)N1c2ccccc2C(=O)Nc2cccnc21)CC(=O)N1c2ccccc2C(=O)Nc2cccnc21.O=C(O)C(=O)O.O=C(O)C(=O)O.O=C(O)C(=O)O.O=C(O)C(=O)O,-6.72
,,48,,,,,,COc1ccccc1CNCCCCCCN(C)CCCCCCCCN(C)CCCCCCNCc1ccccc1OC,
,,,,,,,,CN(CCCCCCCCN(C)CCCCCCN(CC(=O)N1c2ccccc2C(=O)Nc2cccnc21)CC(=O)N1c2ccccc2C(=O)Nc2cccnc21)CCCCCCNCC(=O)N1c2ccccc2C(=O)Nc2cccnc21 [TRIPITRAMINE],-7.93
1580 nM,> 10000 nM,> 6,,,,,,CCCCN(CC(=O)N1c2ccccc2C(=O)Nc2cccnc21)CC(=O)N1c2ccccc2C(=O)Nc2cccnc21,
282 nM,,27,7590 nM,,,,,CN(CCCCCCN)CCCCCCCCN(C)CCCCCCN,
2510 nM,> 10000 nM,> 4,,,,,,CCN(CC)CCCCCCNCc1ccccc1OC,
15.5 nM,,49,759 nM,21.9 nM,,4.79 nM,155 nM,CN(CCCCCCCCN(C)CCCCCCN(CC(=O)N1c2ccccc2C(=O)Nc2cccnc21)CC(=O)N1c2ccccc2C(=O)Nc2cccnc21)CCCCCCN(CC(=O)N1c2ccccc2C(=O)Nc2cccnc21)CC(=O)N1c2ccccc2C(=O)Nc2cccnc21.O=C(O)C(=O)O.O=C(O)C(=O)O.O=C(O)C(=O)O.O=C(O)C(=O)O,-7.05
251 nM,,3,832 nM,,,,,CCN(CC)CCCCCCNCC(=O)N1c2ccccc2C(=O)Nc2cccnc21,
,,,,,,,,COc1ccccc1CNCCCCCCNCCCCCCCCNCCCCCCNCc1ccccc1OC [METHOCTRAMINE],-7.58
178 nM,,7,1260 nM,,,,,CCN(CC)CCCCCCN(CC(=O)N1c2ccccc2C(=O)Nc2cccnc21)Cc1ccccc1OC,
,,,100 nM,,,105 nM,251 nM,CCN(CC)CCCCC1CCN(CC(=O)N2c3ccccc3C(=O)Nc3cccnc32)CC1,-7.82
,,,661 nM,,,2.69 nM,468 nM,CN(CCCCCCN)CCCCCCCCN(C)CCCCCCNCC(=O)N1c2ccccc2C(=O)Nc2cccnc21,-7.74
3.09 nM,,190,575 nM,1.7 nM,,28.2 nM,794 nM,COc1ccccc1CNCCCCCCN(C)CCCCCCCCN(C)CCCCCCNCC(=O)N1c2ccccc2C(=O)Nc2cccnc21,-7.24
